# Source: ChEMBL document CHEMBL1126317, “2-(aminoalkyl)-5-nitropyrazolo[3,4,5-kl]acridines, a new class of anticancer agents” (1992)
# Activity calls are given as the source filed them. The calls are words filed in the database; no cut-off is given here.
# Legend:
# L1210 [1] = assay: In vitro antitumor activity against L1210 leukemia cell line.; format: functional; settings: Mus musculus, read-out: ID50 (the source's name)
# Mus musculus [2] = assay: In vivo antitumor activity of the compound(ip, 100 mg/kg for 5 days) against CD2F1 mice implanted intraperitoneally with P388 leukemia cells.; format: functional; settings: route intraperitoneal
# Mus musculus [3] = assay: In vivo antitumor activity of the compound(ip, 50 mg/kg for 5 days) against CD2F1 mice implanted intraperitoneally with P388 leukemia cells.; format: functional; settings: route intraperitoneal
# Mus musculus [4] = assay: In vivo antitumor activity of the compound(ip, 25 mg/kg for 5 days) against CD2F1 mice implanted intraperitoneally with P388 leukemia cells; Day 30 survivors=1/6; format: functional; settings: route intraperitoneal
# Mus musculus [5] = assay: In vivo antitumor activity of the compound(ip, 25 mg/kg for 5 days) against CD2F1 mice implanted intraperitoneally with P388 leukemia cells.; format: functional; settings: route intraperitoneal
# Mus musculus [6] = assay: In vivo antitumor activity of the compound(ip, 12.5 mg/kg for 5 days) against CD2F1 mice implanted intraperitoneally with P388 leukemia cells.; format: functional; settings: route intraperitoneal
# Mus musculus [7] = assay: In vivo antitumor activity of the compound(ip, 25 mg/kg for 5 days) against CD2F1 mice implanted intraperitoneally with P388 leukemia cells; Day 30 survivors=2/6; format: functional; settings: route intraperitoneal
# [8] = Ratio of the ID50's showing antitumor activity against HCT-8 and L1210 leukemia cell lines.; format: functional
# Summary of the method: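 Ratio taken as ID50 in HCT-8 cells divided by ID50 in L1210 cells, both ID50s expressed as molar concentrations.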
# Mus musculus [9] = assay: In vivo antitumor activity of the compound(ip, 12.5 mg/kg for 5 days) against CD2F1 mice implanted intraperitoneally with P388 leukemia cells; Day 30 survivors=1/6; format: functional; settings: route intraperitoneal
# L1210 [10] = assay: In vitro antitumor activity against L1210 leukemia cell line; IA= Inactive; format: functional, cell-based; settings: Mus musculus
# Mus musculus [11] = assay: In vivo antitumor activity of the compound(ip, 50 mg/kg for 5 days) against CD2F1 mice implanted intraperitoneally with P388 leukemia cells; Day 30 survivors=3/6; format: functional; settings: route intraperitoneal
# Mus musculus [12] = assay: In vivo antitumor activity of the compound(ip, 3.13 mg/kg for 5 days) against CD2F1 mice implanted intraperitoneally with P388 leukemia cells.; format: functional; settings: route intraperitoneal
# Mus musculus [13] = assay: In vivo antitumor activity of the compound(ip, 200 mg/kg for 5 days) against CD2F1 mice implanted intraperitoneally with P388 leukemia cells.; format: functional; settings: route intraperitoneal
# Mus musculus [14] = assay: In vivo antitumor activity of the compound(ip, 6.25 mg/kg for 5 days) against CD2F1 mice implanted intraperitoneally with P388 leukemia cells.; format: functional; settings: route intraperitoneal
# Mus musculus [15] = assay: In vivo antitumor activity of the compound(ip, 3.12 mg/kg for 5 days) against CD2F1 mice implanted intraperitoneally with P388 leukemia cells.; format: functional; settings: route intraperitoneal
# Mus musculus [16] = assay: In vivo antitumor activity of the compound(ip, 3.12 mg/kg for 5 days) against CD2F1 mice implanted intraperitoneally with P388 leukemia cells; Day 30 survivors=3/6; format: functional; settings: route intraperitoneal
# HCT-8 = assay: In vitro antitumor activity against HCT-8 colon cancer cell line.; format: functional; settings: Homo sapiens, read-out: ID50 (the source's name)
# Mus musculus [17] = assay: In vivo antitumor activity of the compound(ip, 6 mg/kg for 5 days) against CD2F1 mice implanted intraperitoneally with P388 leukemia cells; Day 30 survivors=1/6; format: functional; settings: route intraperitoneal
# Mus musculus [18] = assay: In vivo antitumor activity of the compound(ip, 6 mg/kg for 5 days) against CD2F1 mice implanted intraperitoneally with P388 leukemia cells.; format: functional; settings: route intraperitoneal
# Mus musculus [19] = assay: In vivo antitumor activity of the compound(ip, 3.12 mg/kg for 5 days) against CD2F1 mice implanted intraperitoneally with P388 leukemia cells; Day 30 survivors=2/6; format: functional; settings: route intraperitoneal
# Mus musculus [20] = assay: In vivo antitumor activity of the compound(ip, 6.25 mg/kg for 5 days) against CD2F1 mice implanted intraperitoneally with P388 leukemia cells; Day 30 survivors=1/6; format: functional; settings: route intraperitoneal
smiles,measurement,setting,value
CCN(CC)CCN1Nc2c3cc(C)ccc3nc3c([N+](=O)[O-])ccc1c23.CS(=O)(=O)O,IC50,L1210 [1],860 nM
same,T/C,Mus musculus [2],136%
CCN(CC)CCN1Nc2c3c(OC)cc(OC)cc3nc3c([N+](=O)[O-])ccc1c23.CS(=O)(=O)O,IC50,L1210 [1],490 nM
same,T/C,Mus musculus [3],94%
CCN(CC)CCN1Nc2c3cc(N(C)C)ccc3nc3c([N+](=O)[O-])ccc1c23.CS(=O)(=O)O,IC50,L1210 [1],900 nM
same,Activity,Mus musculus [4],1
same,T/C,Mus musculus [5],178%
CCN(CC)CCN1Nc2c3ccc(OCc4ccccc4)cc3nc3c([N+](=O)[O-])ccc1c23.CS(=O)(=O)O,IC50,L1210 [1],180 nM
same,T/C,Mus musculus [6],87%
COc1ccc2c(c1)-c1nn(CCCN(C)C)c3ccc([N+](=O)[O-])c(c13)N2.CS(=O)(=O)O,Activity,Mus musculus [7],2
same,Ratio,[8],0.33
CN(C)CCCN1Nc2c3ccccc3nc3c([N+](=O)[O-])ccc1c23.CS(=O)(=O)O,IC50,L1210 [1],190 nM
same,Activity,Mus musculus [9],1
same,T/C,Mus musculus [6],214%
CCN(CC)CCN1Nc2c3cc4c(cc3nc3c([N+](=O)[O-])ccc1c23)OCO4.CS(=O)(=O)O,IC50,L1210 [1],160 nM
same,T/C,Mus musculus [3],173%
COc1ccc2c(c1)-c1nn(CCO)c3ccc([N+](=O)[O-])c(c13)N2,ID50,L1210 [10],inactive
CCN(CC)CCN1Nc2c3cccc(OC)c3nc3c([N+](=O)[O-])ccc1c23.CS(=O)(=O)O,IC50,L1210 [1],640 nM
same,T/C,Mus musculus [2],111%
COc1ccc2c(c1)-c1nn(CCN(C)C)c3ccc([N+](=O)[O-])c(c13)N2.CS(=O)(=O)O,IC50,L1210 [1],400 nM
same,Activity,Mus musculus [11],3
CCOC(=O)Oc1ccc2c(c1)-c1nn(CCN(CC)CC)c3ccc([N+](=O)[O-])c(c13)N2.CS(=O)(=O)O,T/C,Mus musculus [12],243%
CCN(CC)CCN1Nc2c3c(O)cccc3nc3c([N+](=O)[O-])ccc1c23.CS(=O)(=O)O,IC50,L1210 [1],600 nM
same,T/C,Mus musculus [13],117%
CCN(CC)CCN1Nc2c3cc(OC)cc(OC)c3nc3c([N+](=O)[O-])ccc1c23.CS(=O)(=O)O,IC50,L1210 [1],760 nM
same,T/C,Mus musculus [3],88%
COc1cc(OC)c2c(c1)-c1nn(CCN(C)C)c3ccc([N+](=O)[O-])c(c13)N2,IC50,L1210 [1],210 nM
CCN(CC)CCN1Nc2c3ccccc3nc3c([N+](=O)[O-])ccc1c23.CS(=O)(=O)O,IC50,L1210 [1],190 nM
same,T/C,Mus musculus [14],165%
CC(=O)Oc1ccc2nc3c([N+](=O)[O-])ccc4c3c(c2c1)NN4CCN(C)C.CS(=O)(=O)O,T/C,Mus musculus [15],265%
same,IC50,L1210 [1],1.2 nM
same,Activity,Mus musculus [16],3
CCCCOc1ccc2c(c1)-c1nn(CCN(CC)CC)c3ccc([N+](=O)[O-])c(c13)N2.CS(=O)(=O)O,IC50,L1210 [1],12 nM
same,T/C,Mus musculus [6],209%
CCN(CC)CCN1Nc2c3cc(SC)ccc3nc3c([N+](=O)[O-])ccc1c23.CS(=O)(=O)O,IC50,L1210 [1],1100 nM
same,Ratio,[8],0.32
same,T/C,Mus musculus [3],114%
same,IC50,HCT-8,350 nM
Cl.O=[N+]([O-])c1ccc2c3c(c4ccccc4nc13)NN2CCNCCO,IC50,L1210 [1],220 nM
same,T/C,Mus musculus [5],235%
CCN(CC)CCN1Nc2c3c(Cl)c(O)ccc3nc3c([N+](=O)[O-])ccc1c23.CS(=O)(=O)O,IC50,L1210 [1],0.39 nM
same,Activity,Mus musculus [17],1
same,T/C,Mus musculus [18],196%
CC(=O)Oc1ccc2nc3c([N+](=O)[O-])ccc4c3c(c2c1)NN4CCCN(C)C.CS(=O)(=O)O,T/C,Mus musculus [15],252%
same,IC50,L1210 [1],1.9 nM
same,Activity,Mus musculus [19],2
CCCC(=O)Oc1ccc2c(c1)-c1nn(CCN(CC)CC)c3ccc([N+](=O)[O-])c(c13)N2.CS(=O)(=O)O,IC50,L1210 [1],4.3 nM
same,Activity,Mus musculus [20],1
COc1ccc2c(c1)-c1nn(CCN3CCCC3)c3ccc([N+](=O)[O-])c(c13)N2.CS(=O)(=O)O,IC50,L1210 [1],160 nM
same,T/C,Mus musculus [5],211%
C=CCOc1ccc2nc3c([N+](=O)[O-])ccc4c3c(c2c1)NN4CCCN(C)C.CS(=O)(=O)O,IC50,L1210 [1],2200 nM
same,T/C,Mus musculus [6],221%
